Experimental data from different studies.
Lines come from different studies, so protocols differ.
Target: Cytochrome P450 2C9 (CYP2C9, Homo sapiens, UniProt P11712)
Read-out: enzyme activity
Mode: inhibitor

CC1(CO)C(O[C@@H]2O[C@H](C(=O)O)[C@@H](O)[C@H](O)[C@H]2O)CC[C@@]2(C)C1CC[C@]1(C)C2CC=C2[C@H]3CC(C)(C)[C@H](O)[C@@H](O)[C@]3(CO)[C@H](O)C[C@]21C (stereo partly shown)  IC50 (mass spectrometry; human, liver microsomes): > 90 µg/mL
NC(=O)C1CCCN1C(=O)Cc1ccc(N(CCCO)Cc2cnc3nc(N)nc(N)c3n2)cc1 (stereo not shown)  inhibition (luciferase; 10 µM): -3.91%
CC(=O)N1CCN(c2ccc(OCC3COC(Cn4ccnc4)(c4ccc(Cl)cc4Cl)O3)cc2)CC1 (stereo not shown)  inhibition (human, liver microsomes; 1 µM): 24%
O=C(Nc1c2c(cc3c1CCC3)CCC2)NS(=O)(=O)/C=C/c1nccs1  inhibition (human, liver microsomes; 2 µM, pH 7.4): 21.4%
C=C[C@H]1C[N@@]2CC[C@H]1C[C@@H]2[C@@H](O)c1ccnc2ccc(OC)cc12  inhibition (human, liver microsomes; 10 µM): 15%
O=C(NS(=O)(=O)c1ccc(Br)s1)c1ccc(Cl)cc1Cl  Ki (human, liver microsomes): 0.1 µM
COC(=O)C1CCN(C(=O)c2cccc(NCc3cnc4nc(N)nc(N)c4n3)c2)CC1  inhibition (luciferase; 10 µM): -4.69%
CC(=O)c1cccc(OCc2cc(C(=O)N(C)[C@@H](C)c3ccccn3)no2)c1  IC50 (human, liver microsomes): 6.3 µM
C=CC(=O)Nc1cc(Nc2nccc(Nc3cc(Cl)c(F)cc3C(C)(C)O)n2)c(OC)cc1N1CC[C@@H](N(C)C)C1  inhibition (human, liver microsomes; 10 µM): < 20%
O=C(N[C@H](Cc1c[nH]c2ccccc12)C(=O)Nc1ccncc1)c1ccc(-c2cc(F)ccc2F)cc1F  inhibition (human, liver microsomes; 1 µM): 92%
NC(=O)C1CCN(C(=O)Cc2ccc(N(CCCO)Cc3cnc4nc(N)nc(N)c4n3)cc2)CC1  inhibition (luciferase; 10 µM): -7.8%
CCc1cc(/C(C)=N/OCc2ccc(C3CCCCC3)c(C(F)(F)F)c2)ccc1CN1CC(C(=O)O)C1  inhibition (human, liver microsomes; 200 µM, 20 min): 43.2%
Cc1cccc(F)c1N1CCC(N2Cc3cn(CC(C)(F)F)nc3N(Cc3ccccc3C(F)(F)F)C2=O)CC1  IC50 (human, liver microsomes): > 10 µM
